Measurements reported in paper PMC6710528 (British Journal of Clinical Pharmacology, 2019).
Entries after “also recorded” stand apart in the source; their conditions may differ. Like-named read-outs stand apart in the source and are kept apart here. One block for each molecule: values may come before it.

Key:
[1] = assay type: in vivo, human (healthy subjects); details: for Increase in T1/2: quizartinib coadministered with ketoconazole; for Tmax / AUC(0-inf) / AUC(0-t) / half-life / Cmax: human, plasma, oral; for AUC(0-inf): AUCinf; for AUC(0-inf) / AUC(0-t) / Cmax: geometric LS mean (SE); for AUC(0-t): AUClast; for half-life: Mean T1/2 (CV%); for Geometric mean CL/F (%CV): quizartinib
[2] = C-QTc model, phase 2 data; ref data on file, Daiichi Sankyo, Inc; cited from earlier work
[3] = Plasma concentrations of ketoconazole and fluconazole to confirm steady state; assay type: in vivo, human (healthy subjects); details: 200 mg twice daily
In short: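 Inhibitors were given orally for 8 days (moderate inhibitor: 200 mg twice daily) before the test compound. Blood was drawn before the morning dose on Days 6–8. On Day 8 it was also drawn at 2 and 12 h post-dose for the strong inhibitor, and at 3 and 12 h for the moderate inhibitor. Plasma levels were measured by validated LC–MS/MS and reported as mean ± standard deviation.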

[4] = 12-lead electrocardiograms: QTcF interval by ICH E14 category; assay type: in vivo, human (healthy subjects); details: single 30-mg dose alone or with ketoconazole or fluconazole
[5] = Safety: adverse event evaluation; assay type: in vivo, human (healthy subjects)
In short: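 Healthy males and females aged 18–55 years were randomised 1:1:1 to strong inhibitor + test compound, moderate inhibitor + test compound, or test compound alone. A single oral 30 mg dose was given on Day 8. The safety population was everyone who received the test compound or ≥1 inhibitor dose. Assessments included physical exams, vital signs, 12‑lead ECG, haematology, chemistry and urinalysis. AEs were graded for severity, relation to study drugs and clinical significance through Day 29.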

[6] = ref data on file, Daiichi Sankyo, Inc; cited from earlier work
[7] = AC886 in plasma, (Ketoconazole + Quizartinib)/(Quizartinib)
[8] = 30 mg, quizartinib in plasma, single 30-mg dose of quizartinib alone
[9] = 200 mg, quizartinib in plasma, single 30-mg dose with fluconazole 200 mg twice daily
[10] = 200 mg, quizartinib in plasma, single 30-mg dose with ketoconazole 200 mg twice daily
[11] = with fluconazole coadministration
[12] = with ketoconazole coadministration vs quizartinib alone

- AUCinf, ratio of geometric LS mean (90% CI) [1, 7]: 85%
- AUClast, ratio of geometric LS mean (90% CI) [1, 7]: 67%
- Cmax, ratio of geometric LS mean (90% CI) [1, 7]: 40%
- Median Tmax (min, max) ([1]; AC886 in plasma, single 30-mg dose of quizartinib alone): 5.1 h
- Median Tmax (min, max) ([1]; AC886 in plasma, single 30-mg quizartinib dose with fluconazole): 5.0 h
- Median Tmax (min, max) ([1]; AC886 in plasma, single 30-mg quizartinib dose with ketoconazole): 48.0 h
- Ratio of geometric LS means of Cmax of AC886 to Cmax of quizartinib ([1]; fluconazole + quizartinib arm): 0.12
- Ratio of geometric LS means of Cmax of AC886 to Cmax of quizartinib ([1]; ketoconazole + quizartinib arm): 0.04
- Ratio of geometric LS means of Cmax of AC886 to Cmax of quizartinib ([1]; quizartinib arm): 0.13
- Increase in T1/2 [1]: 96%
Structure (SMILES): CC(C)(CO)c1cc(NC(=O)Nc2ccc(-c3cn4c(n3)sc3cc(OCCN5CCOCC5)ccc34)cc2)no1 [AC886]
- Effect on QTcF, fold lower than quizartinib [2]: 10 fold

- Mean (± standard deviation) plasma concentration ([3]; predose on Day 6): 13.2 ± 4.1 µg/mL
- Mean (± standard deviation) plasma concentration ([3]; predose on Day 7): 13.8 ± 3.8 µg/mL
- Mean (± standard deviation) plasma concentration ([3]; predose on Day 8): 14.5 ± 3.7 µg/mL
Structure (SMILES): OC(Cn1cncn1)(Cn1cncn1)c1ccc(F)cc1F [fluconazole]

- Mean (± standard deviation) plasma concentration ([3]; predose on Day 6): 1.5 ± 0.8 µg/mL
- Mean (± standard deviation) plasma concentration ([3]; predose on Day 7): 1.4 ± 0.7 µg/mL
- Mean (± standard deviation) plasma concentration ([3]; predose on Day 8): 1.4 ± 0.8 µg/mL
Structure (SMILES): CC(=O)N1CCN(c2ccc(OCC3COC(Cn4ccnc4)(c4ccc(Cl)cc4Cl)O3)cc2)CC1 (stereo not drawn) [ketoconazole]

Structure (SMILES): CC(C)(C)c1cc(NC(=O)Nc2ccc(-c3cn4c(n3)sc3cc(OCCN5CCOCC5)ccc34)cc2)no1 [quizartinib]
- Increase in quizartinib exposure ([1]; coadministration with moderate CYP3A inhibitor fluconazole): ≤ 20%
- Tmax ([1]; 30 mg): 4 h
- AUC(0-inf) [1, 8]: 9630 ng·h/mL
- AUC(0-t) [1, 8]: 9100 ng·h/mL
- half-life [1, 8]: 98 h
- Tmax ([1]; 200 mg): 4 h
- AUC(0-inf) [1, 9]: 11500 ng·h/mL
- AUC(0-inf) [1, 10]: 18700 ng·h/mL
- AUC(0-t) [1, 9]: 10900 ng·h/mL
- AUC(0-t) [1, 10]: 17000 ng·h/mL
- Cmax [1, 9]: 116 ng/mL
- Cmax [1, 10]: 121 ng/mL
- half-life [1, 9]: 112 h
- half-life [1, 10]: 145 h
- Decrease in CL/F ([1]; ketoconazole coadministered with quizartinib): 50%
- Increase in T1/2 [1]: 46%
- Median Tmax (min, max) ([1]; quizartinib in plasma, single 30-mg dose with fluconazole 200 mg twice daily): 4.0 (2.0, 5.0) [n = 28] h
- Mean T1/2 (CV%) ([1]; quizartinib in plasma, single 30-mg dose with ketoconazole 200 mg twice daily): 149 (23.0) [n = 28] h
- Geometric mean CL/F (%CV) ([1]; single 30-mg dose of quizartinib alone): 2.75 (35.9) [n = 29] L/h
- Geometric mean CL/F (%CV) ([1]; single 30-mg dose with fluconazole 200 mg twice daily): 2.29 (34.3) [n = 28] L/h
- Geometric mean CL/F (%CV) ([1]; single 30-mg dose with ketoconazole 200 mg twice daily): 1.42 (26.1) [n = 28] L/h
- Change in CL/F [1, 11]: ~17%
- Change in mean T1/2 [1, 11]: ~ 10%
- Increase in geometric LS mean AUCinf [1, 11]: 20%
- Increase in geometric LS mean AUClast [1, 11]: 20%
- Increase in geometric LS mean Cmax [1, 11]: 11%
- Increase in geometric LS mean AUCinf [1, 12]: 94%
- Increase in geometric LS mean AUClast [1, 12]: 86%
- Increase in geometric LS mean Cmax [1, 12]: 17%
- Vital signs and changes to QTcF, haematology or clinical chemistry [4]: No significant abnormalities in vital signs or changes to QTcF
- Serious adverse events ([5]; all treatment arms): no serious adverse events or deaths occurred; also recorded: no serious AEs observed
- Subjects who experienced at least 1 AE ([5]; fluconazole + quizartinib arm): 14 (45.2%) subjects (%)
- Subjects with AEs considered possibly related to quizartinib ([5]; fluconazole + quizartinib arm): 1 subjects
- Subjects with AEs considered possibly related to quizartinib ([5]; ketoconazole + quizartinib arm): 1 subjects
- Subjects who experienced quizartinib-related adverse events ([5]; overall): 5.4%
- Subjects with AEs considered possibly related to quizartinib ([5]; overall (n = 93)): 5 (5.4%) subjects (%)
- Subjects who experienced at least 1 AE ([5]; quizartinib + ketoconazole arm): 9 (29.0%) subjects (%)
- Subjects who experienced at least 1 AE ([5]; quizartinib arm): 13 (41.9%) subjects (%)
- Subjects with AEs considered possibly related to quizartinib ([5]; quizartinib arm): 3 subjects
- Median effective half-life [6]: 73 h
